Experimental data: publication PMC11776411 (Journal of Hepatocellular Carcinoma, 2025)

Tests used:
HepG2 cells = experiment: MTT cell viability assay, HepG2; assay type: cell-based, human; conditions: for IC50: Homo sapiens, HepG2, 72 h, read-out: IC50 (μM) HepG2
Huh7 cells [1] = experiment: MTT cell viability assay, Huh7; assay type: cell-based, human; conditions: for IC50: Homo sapiens, Huh-7, 72 h, read-out: IC50 (μM) Huh7
Hep3B cells = experiment: MTT cell viability assay, Hep3B; assay type: cell-based, human; conditions: for IC50: Homo sapiens, Hep3B, 72 h, read-out: IC50 (μM) Hep3B
[2] = tested on: LO2 cells (normal human hepatocytes); experiment: MTT cytotoxicity assay, normal liver cells LO2; assay type: cell-based; conditions: L02, 72 h, read-out: IC50 (μM) LO2
Summary of the method: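 LO2 normal human hepatocytes were grown in DMEM with 10% FBS and seeded at 5×10^3 cells per well overnight. Test compound was added at 0.1, 0.3, 1, 3, 10, 30 and 100 μM for up to 72 h. Viability was read by MTT: 0.5 mg/mL for 4 h, medium removed, DMSO added, absorbance measured. Experiments were repeated at least three times.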

Huh7 cells [3] = experiment: Ferroptosis inhibitor; assay type: cell-based, human; conditions: Huh7, co-treated with 10 μM 6c for 72 h
Huh7 cells [4] = experiment: NAC intervention experiment; assay type: cell-based, human; conditions: 5 or 10 mm N-acetylcysteine with 10 μM 6c for 24, 48, 72 h

Row | Compound | IC50 (HepG2 cells) | IC50 (Huh7 cells [1]) | IC50 (Hep3B cells) | IC50 [2] | also measured
1 | C[C@H]1[C@H](OC(=O)CCC(=O)O)O[C@@H]2O[C@@]3(C)CC[C@H]4[C@H](C)CC[C@@H]1[C@@]24OO3 [AS, Artesunate] | 42.8 ± 1.44 µM | 47.5 ± 1.39 µM | 44.2 ± 2.16 µM | 72.3 ± 1.37 µM | Selectivity Index SI 1 (HepG2 cells; SI1 = IC50 LO2/IC50 HepG2): 1.7; Selectivity Index SI 2 (Huh7 cells [1]; SI2 = IC50 LO2/IC50 Huh7): 1.5; Selectivity Index SI 3 (Hep3B cells; SI3 = IC50 LO2/IC50 Hep3B): 1.6
2 | Clc1cccc(CN=C2Nc3ccccc3NC23CCNCC3)c1 [Liproxstatin-1] |  |  |  |  | reversal of 6c-induced cell death (Huh7 cells [3]): reversed cell death in a concentration-dependent manner
3 | CC(=O)N[C@@H](CS)C(=O)O [N-acetylcysteine] |  |  |  |  | reversal of 6c inhibition of proliferation (Huh7 cells [4]): reversed the inhibitory effect of 6c on proliferation of Huh7 cells in time- and concentration-dependent manner

Second part, led by results:

Row | IC50 (HepG2 cells) | IC50 (Huh7 cells [1]) | IC50 (Hep3B cells) | Compound | IC50 [2] | also measured
4 |  | > 100 µM | > 100 µM | CNC(=O)c1cc(Oc2ccc(N)cc2)ccn1 [Compound 1, 4-(4-aminophenoxy)-N-methyl-2-pyridinecarboxamide] |  | 
5 | 6.45 ± 0.32 µM | 3.09 ± 0.08 µM |  | CNC(=O)c1cc(Oc2ccc(NC(=O)Nc3ccc(Cl)c(C(F)(F)F)c3)cc2)ccn1 [Sorafenib] | 8.63 ± 0.12 µM | 
